The test system of series [1] is Felis catus. In words: Duration for hypotensive action in cats after administering 10 ug/kg intravenously. The series is classed as functional. A digest of the protocol: (§1)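 Cats (2.5–4.0 kg, either sex) under ether, maintained on chloralose 70 mg/kg iv. Dosing by femoral vein catheter at 10, 25 or 50 µg/kg. Records initial BP, peak fall in mean arterial pressure, percent hypotension and response duration. Mean ± SEM, five experiments per dose.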

In series [2] the test system is Felis catus. Put plainly: Duration for hypotensive action in cats after administering 25 ug/kg intravenously. The series is classed as functional. A digest of the protocol: as §1
Series [3] has as its system Felis catus. Put plainly: Duration for hypotensive action in cats after administering 50 ug/kg intravenously. The series is classed as functional. The procedure, abridged:
as §1

Series [4] concerns Felis catus. Put plainly: Blood pressure lowering activity in anesthetized cats after intravenous administration of […] of compound. Format: functional.
Series [5] relates to Felis catus. In words: Hypotensive activity of compound was evaluated by measuring fall in blood pressure in cats after administering 10 ug/kg intravenously. The series is classed as functional. The procedure, abridged: as §1
Series [6] relates to Felis catus. In words: Hypotensive activity of compound was evaluated by measuring fall in blood pressure in cats after administering 25 ug/kg intravenously. The series is classed as functional. A digest of the protocol:
as §1

In series [7] the test system is Felis catus. Put plainly: Hypotensive activity of compound was evaluated by measuring fall in blood pressure in cats after administering 50 ug/kg intravenously. Format: functional. A digest of the protocol:
as §1

Series [8] relates to Felis catus. Put plainly: Hypotensive activity of compound was evaluated by measuring initial blood pressure in cats after administering 10 ug/kg intravenously. Format: functional. A digest of the protocol:
as §1

In series [9] the test system is Felis catus. In words: Hypotensive activity of compound was evaluated by measuring initial blood pressure in cats after administering 25 ug/kg intravenously. The series is classed as functional. A digest of the protocol: as §1
Series [10] deals with Felis catus. Put plainly: Hypotensive activity of compound was evaluated by measuring initial blood pressure in cats after administering 50 ug/kg intravenously. Format: functional. The procedure, abridged: as §1
In series [11] the test system is Felis catus. Put plainly: Percent hypotension was determined in cats after administering 10 ug/kg intravenously. Format: functional. The procedure, abridged: as §1
Series [12] has as its system Felis catus. In words: Percent hypotension was determined in cats after administering 25 ug/kg intravenously. The series is classed as functional. The procedure, abridged:
as §1

For series [13], the system named is Felis catus. In words: Percent hypotension was determined in cats after administering 50 ug/kg intravenously. The series is classed as functional. The procedure, abridged:
as §1

Series [14] has as its system Felis catus. Put plainly: Dose estimated to produce 25 mm Hg fall in mean systemic blood pressure of anesthetized cat at 10 min after administration. Format: functional.
Series [15] has as its system Canis familiaris. In words: Hypotensive activity of compound was evaluated by measuring fall in blood pressure in dogs after administering 100 ug/kg intravenously. Format: functional, Canis lupus familiaris. The procedure, abridged: (§2)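 Mongrel dogs (10–16 kg, either sex) anesthetized with pentobarbitone sodium 35 mg/kg iv. Dosing by femoral vein catheter at 25, 50 or 100 µg/kg. Records initial BP, maximal fall in mean arterial pressure, percent hypotension and duration. Mean ± SEM, 3–8 experiments per dose.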

Series [16] concerns Canis familiaris. Put plainly: Hypotensive activity of compound was evaluated by measuring fall in blood pressure in dogs after administering 25 ug/kg intravenously. Format: functional, Canis lupus familiaris. The procedure, abridged: as §2
The test system of series [17] is Canis familiaris. In words: Hypotensive activity of compound was evaluated by measuring fall in blood pressure in dogs after administering 50 ug/kg intravenously. The series is classed as functional, Canis lupus familiaris. A digest of the protocol: as §2
In series [18] the test system is Canis familiaris. In words: Hypotensive activity of compound was evaluated by measuring initial blood pressure in dogs after administering 100 ug/kg intravenously. The series is classed as functional, Canis lupus familiaris. The procedure, abridged:
as §2

In series [19] the test system is Canis familiaris. In words: Hypotensive activity of compound was evaluated by measuring initial blood pressure in dogs after administering 25 ug/kg intravenously. Format: functional, Canis lupus familiaris. A digest of the protocol: as §2
For series [20], the system named is Canis familiaris. In words: Hypotensive activity of compound was evaluated by measuring initial blood pressure in dogs after administering 50 ug/kg intravenously. Format: functional, Canis lupus familiaris. The procedure, abridged:
as §2

Series [21] deals with Canis familiaris. Put plainly: Duration for hypotensive action in dogs after administering 100 ug/kg intravenously. The series is classed as functional, Canis lupus familiaris. A digest of the protocol:
as §2

In series [22] the test system is Canis familiaris. Put plainly: Duration for hypotensive action in dogs after administering 25 ug/kg intravenously. Format: functional, Canis lupus familiaris. A digest of the protocol:
as §2

Series [23] deals with Canis familiaris. Put plainly: Duration for hypotensive action in dogs after administering 50 ug/kg intravenously. The series is classed as functional, Canis lupus familiaris. The procedure, abridged: as §2
Series [24] deals with Canis familiaris. Put plainly: Percent hypotension was determined in dogs after administering 100 ug/kg intravenously. The series is classed as functional, Canis lupus familiaris. The procedure, abridged: as §2
Series [25] relates to Canis familiaris. In words: Percent hypotension was determined in dogs after administering 25 ug/kg intravenously. The series is classed as functional, Canis lupus familiaris. The procedure, abridged:
as §2

The test system of series [26] is Canis familiaris. Put plainly: Percent hypotension was determined in dogs after administering 50 ug/kg intravenously. Format: functional, Canis lupus familiaris. The procedure, abridged:
as §2

The nature of series [27]: Compound was tested for toxicity in mice after intraperitoneal administration. The series is classed as organism-based. The settings on record: mouse, in vivo, ip. A digest of the protocol: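 Mice (18–22 g), either sex. Compound dissolved in distilled water or suspended in 0.5% (carboxymethyl)cellulose and given ip at 10, 30, 100, 300 and 1000 mg/kg, 1 mL/100 g body weight. Animals observed for 48 h; approximate LD50 calculated by the Campbell and Richter method.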

Series [28] relates to Oryctolagus cuniculus. In words: Hypotensive activity of compound was evaluated by measuring fall in blood pressure in rabbits after administering 25 ug/kg intravenously. The series is classed as functional. A digest of the protocol:
(§3)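 Anesthetized rabbits. Dosing by femoral vein catheter at 10, 25 or 50 µg/kg. Records initial BP, maximal fall in mean arterial pressure, percent hypotension and duration of hypotension. Mean ± SEM, 6–7 experiments per dose.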

Series [29] has as its system Oryctolagus cuniculus. Put plainly: Hypotensive activity of compound was evaluated by measuring fall in blood pressure in rabbits after administering 50 ug/kg intravenously. The series is classed as functional. The procedure, abridged: as §3
In series [30] the test system is Oryctolagus cuniculus. Put plainly: Hypotensive activity of compound was evaluated by measuring initial blood pressure in rabbits after administering 10 ug/kg intravenously. Format: functional. The procedure, abridged: as §3
In series [31] the test system is Oryctolagus cuniculus. Put plainly: Hypotensive activity of compound was evaluated by measuring initial blood pressure in rabbits after administering 25 ug/kg intravenously. The series is classed as functional. A digest of the protocol:
as §3

Series [32] concerns Oryctolagus cuniculus. In words: Hypotensive activity of compound was evaluated by measuring fall in blood pressure in rabbits after administering 10 ug/kg intravenously. Format: functional. The procedure, abridged: as §3
In series [33] the test system is Oryctolagus cuniculus. In words: Duration for hypotensive action in rabbits after administering 10 ug/kg intravenously. Format: functional. A digest of the protocol:
as §3

For series [34], the system named is Oryctolagus cuniculus. In words: Duration for hypotensive action in rabbits after administering 25 ug/kg intravenously. The series is classed as functional. The procedure, abridged: as §3
For series [35], the system named is Oryctolagus cuniculus. In words: Duration for hypotensive action in rabbits after administering 50 ug/kg intravenously. The series is classed as functional. The procedure, abridged:
as §3

The test system of series [36] is Oryctolagus cuniculus. Put plainly: Percent hypotension was determined in rabbits after administering 10 ug/kg intravenously. The series is classed as functional. The procedure, abridged:
as §3

Series [37] relates to Oryctolagus cuniculus. Put plainly: Percent hypotension was determined in rabbits after administering 25 ug/kg intravenously. The series is classed as functional. The procedure, abridged: as §3
Series [38] relates to Oryctolagus cuniculus. Put plainly: Percent hypotension was determined in rabbits after administering 50 ug/kg intravenously. The series is classed as functional. A digest of the protocol: as §3
The subject of series [39] is Oryctolagus cuniculus. Put plainly: Hypotensive activity of compound was evaluated by measuring initial blood pressure in rabbits after administering 50 ug/kg intravenously. Format: functional. A digest of the protocol: as §3
Series [40] deals with Rattus norvegicus. In words: Difference in systolic blood pressure of SH rats observed prior to the first application and 2 hr after the fifth application at the oral dose of 5 mg/kg was expressed as Delta BP. Format: functional, Artery. The procedure, abridged:
(§4)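 Male spontaneously hypertensive rats (Wistar–Okamoto, 250–300 g, 12–16 weeks), conscious. Dosed orally once daily for 5 days in 0.9% NaCl or 0.5% carboxymethylcellulose (10 mL/kg); vehicle control group. Rats warmed at 37–38 °C for 10 min, then systolic pressure taken by tail-cuff (piezoelectric pulse detection). ΔBP = pre-first-dose minus 2 h after fifth dose; mean ± SEM, six animals.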

Series [41] relates to Felis catus. Put plainly: Dose estimated to produce a fall in mean blood pressure of anesthetized cat at 10 min after administration. Format: functional. A digest of the protocol:
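Cats (2.5–4.0 kg, either sex), ether induction, chloralose 70 mg/kg iv maintenance. Compound in distilled water or propylene glycol given via femoral vein at 0.01–10 mg/kg. Fall in mean arterial pressure read 10 min post-dose; ED25 (dose for 25 mmHg fall) calculated from log dose–response curve.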

The species named for series [42] is Rattus norvegicus. In words: Delta BP refers to difference in systolic blood pressure of SH rats. The series is classed as functional, Artery. The procedure, abridged: as §4
For series [43], the system named is Rattus norvegicus. In words: Difference in systolic blood pressure of SH rats observed prior to the first application and 2 hr after the fifth application at the oral dose of 25 mg/kg was expressed as Delta BP. Format: functional, Artery. The procedure, abridged:
as §4

The species entered for series [44] is Rattus norvegicus. Put plainly: Evaluated for antihypertensive activity in hypertensive(SH) rat.

For the molecule `COc1cc2c(cc1OC)-c1c/c(=N\c3c(C)cc(C)cc3C)n(C)c(=O)n1CC2.Cl` [TREQUINSIN HYDROCHLORIDE], the Duration with Felis catus [1] was 16 min; in the series on Felis catus [2], 45 min; with Felis catus [3], 82.5 min; in the series with Canis familiaris [21], 140 min; in the series on Canis familiaris [22] it was 50 min; with Canis familiaris [23], 98.3 min. Further, the results for the Duration in the series with Oryctolagus cuniculus [33], in the series with Oryctolagus cuniculus [34] and in the series on Oryctolagus cuniculus [35] were 20.7 min, 57.8 min and 70 min, respectively. The ED25 in the series on Felis catus [4] and with Felis catus [14] was 0.025 mg/kg in each case. In addition, the BP in the series on Felis catus [5] is recorded as 17 mmHg; in the series with Felis catus [6] it was 25.8 mmHg; in the series on Felis catus [7], 34.2 mmHg; in the series with Felis catus [8], 110 mmHg; in the series with Felis catus [9] it was 116 mmHg; in the series with Felis catus [10] it was 125 mmHg. Further, the BP came to 56.1 mmHg with Canis familiaris [15]; 37.5 mmHg in the series on Canis familiaris [16]; 40.8 mmHg in the series on Canis familiaris [17]; 168.3 mmHg in the series with Canis familiaris [18]; 168.8 mmHg in the series on Canis familiaris [19]; 163.3 mmHg in the series on Canis familiaris [20]. In addition, the BP with Oryctolagus cuniculus [28] is listed as 26.4 mmHg; with Oryctolagus cuniculus [29], 24.2 mmHg; with Oryctolagus cuniculus [30], 93.8 mmHg; in the series on Oryctolagus cuniculus [31] it was 89.6 mmHg; with Oryctolagus cuniculus [32], 17.4 mmHg; in the series on Oryctolagus cuniculus [39], 84.2 mmHg. Moreover, the Hypotension in the series on Felis catus [11] stood at 16.8%; in the series on Felis catus [12] it was 23.4%; with Felis catus [13] it was 28.6%; with Canis familiaris [24] it was 33.7%; with Canis familiaris [25], 22.9%; with Canis familiaris [26], 25.4%. Besides, the Hypotension in the series on Oryctolagus cuniculus [36] worked out at 18.6%; in the series with Oryctolagus cuniculus [37] it was 29.9%; in the series on Oryctolagus cuniculus [38], 28.5%. Further, in [27], the LD50 worked out at 150 mg/kg. Also, in the series on Rattus norvegicus [40], the Delta blood pressure was -41 mmHg.
As to `COc1cc2c(cc1OC)-c1cc(N(C)c3c(F)cccc3F)nc(=O)n1CC2`, the results for the ED25 in the series with Felis catus [41] and with Felis catus [14] were 0.03 mg/kg and 6 mg/kg, respectively. The Delta blood pressure in the series listed under Rattus norvegicus [42] and with Rattus norvegicus [43] was 0 mmHg throughout. Besides, in the series listed under Rattus norvegicus [44], the Antihypertensive activity came to 10 mg/kg.

Broadly, the LD50 is the dose at which mortality reaches 50%.

The values above are taken from ChEMBL document CHEMBL1122780, “Trequinsin, a potent new antihypertensive vasodilator in the series of 2-(arylimino)-3-alkyl-9,10-dimethoxy-3,4,6,7-tetrahydro-2H-py rim ido [6,1-a]isoquinolin-4-ones” (J Med Chem, 1984).
